High-throughput results from PubChem.
ADAM10 inh: inhibitors of human ADAM10; AID 720582; inhibition, % at 7 µM; 370,000 tested, 0.62% active; recombinant ADAM10, EDANS/DABCYL FRET peptide cleavage, 3 h;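 active = inhibition above a per-campaign cutoff equal to the mean of compounds falling between control-based bounds plus 3 SD, cut at about 20% in these data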;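 also: 0% = DMSO wells while the 100% control is not disclosed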
Target sequence (O14672 214-748 limits assumed): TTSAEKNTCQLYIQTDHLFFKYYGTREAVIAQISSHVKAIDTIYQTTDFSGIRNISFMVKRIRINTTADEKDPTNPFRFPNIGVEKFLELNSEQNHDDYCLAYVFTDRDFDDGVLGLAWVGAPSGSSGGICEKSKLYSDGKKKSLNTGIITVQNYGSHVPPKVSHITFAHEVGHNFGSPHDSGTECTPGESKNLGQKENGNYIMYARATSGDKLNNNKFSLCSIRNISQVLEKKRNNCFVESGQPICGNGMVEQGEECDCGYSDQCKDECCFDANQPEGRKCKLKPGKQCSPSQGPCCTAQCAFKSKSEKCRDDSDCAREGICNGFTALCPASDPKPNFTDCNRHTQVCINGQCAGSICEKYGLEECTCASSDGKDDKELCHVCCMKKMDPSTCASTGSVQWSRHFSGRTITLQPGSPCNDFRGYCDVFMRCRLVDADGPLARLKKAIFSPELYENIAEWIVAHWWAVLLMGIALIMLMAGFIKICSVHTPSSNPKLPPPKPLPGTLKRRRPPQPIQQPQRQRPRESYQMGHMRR
GRIN3A LBD mod: modulators (binders) of human NR3A ligand-binding domain; NR3A LBD differential scanning fluorimetry, Tm shift; 0% = protein alone, 100% = glycine-bound protein; Tm shift relative to glycine control, % at 25 µM; 340,000 tested, 2.5% active; AID 1259313;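 active = melting temperature shift of at least 10% of the positive control shift, at one fixed dose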
MPTP block: blocks calcium-induced mitochondrial swelling. 360,000 tested, 1.4% active. inhibition, % at 10 µM. isolated mouse mitochondria, Ca2+ swelling absorbance, 30 min. AID 602449;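 active = inhibition of 50% or more, scaled per plate between neutral and stimulator controls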;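 also: 0% = DMSO wells given calcium and 100% = 1 mM EGTA wells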
SKN-1 inh: C. elegans SKN-1 inhibition | AID 624304 | C. elegans VP596 Pgst-4::GFP/RFP ratio, acrylamide-induced, 24 h | inhibition, % at 21.8 µM | 360,000 tested, 0.49% active;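 active = interference check ratio from 0.5 to 1.5 plus GFP to RFP signal ratio inhibition reaching or exceeding a fixed threshold, cut at about 30% in these data, passing the limit was not always enough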
MT1-MMP act inh: inhibitors of human MT1-MMP activation | 360,000 tested, 0.061% active | GFP/RFP ratio change, % at 20 µM | AID 651647 | HT1080 RFP-PRO-GFP cells, GFP/RFP ratio fluorescence, overnight; percent of plate control window, DMSO zero;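 active = GFP/RFP ratio change of at least 30% with cell ATP level not reduced by more than half and red fluorescence within 50% of control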
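Compound: 20 µM single dose, 1% DMSO / System: HT1080 RFP-PRO-GFP cells / Controls: DMSO and RFP-L50D-GFP cell wells / Read-out basis: GFP/RFP fluorescence ratio / Schedule: overnight compound exposure at 37 °C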
ADAM17 inh: inhibits human ADAM17; recombinant ADAM17, EDANS/DABCYL FRET peptide cleavage; inhibition, % at 6.95 µM; 370,000 tested, 0.83% active; AID 720648;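 active = inhibition above the mean of compounds lying between control limits plus 3 SD, set per campaign, cut at about 8.5% in these data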;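 also: 0% = DMSO-only wells as the low control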
Rh123 counter: mitochondrial membrane potential, counter-screen. inhibition, % at 10 µM. 5,000 tested, 78% active. isolated mitochondria, Rhodamine 123 fluorescence. shares compounds with MPTP block; in the data active = inhibition above about 22%;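 also: 0% = DMSO vehicle and 100% = positive control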
MPTP swell DR: dose response confirmation of mitochondrial permeability transition pore inhibitors; shares compounds with MPTP block; isolated mitochondria swelling, absorbance; IC50, µM; 780 tested, 58% active; in the data active = IC50 below about 20 µM
MPTP counter DR: active in counter-screen for permeability transition pore inhibitors; 780 tested, 49% active; shares compounds with MPTP block; isolated mitochondria counterscreen, fluorescence read-out; IC50, µM; AID 651564; in the data active = IC50 below about 80 µM
MT1-MMP conf: validation of inhibitors of human MT1-MMP activation | shares compounds with MT1-MMP act inh | HT1080 RFP-PRO-GFP cells, GFP and RFP fluorescence ratio, overnight | inhibition, % at 20 µM | 200 tested, 10% active;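 active = inhibition of at least 50% in the primary cell screen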
ADAM10 confirm: confirmation of inhibitors of human ADAM10. AID 743208. shares compounds with ADAM10 inh. 2,100 tested, 1% active. inhibition, % at 6.95 µM. ADAM10 QFRET peptide cleavage, EDANS fluorescence;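 active = inhibition above about 20% chosen separately for each screening run, limit read from the data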;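 also: 0% = DMSO wells and 100% = marimastat wells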
ADAM17 ctr: ADAM17 inhibition, counter-screen for ADAM10 exosite hits; shares compounds with ADAM10 inh; ADAM17 QFRET peptide cleavage, EDANS fluorescence; inhibition, % at 6.95 µM; 2,100 tested, 0.5% active; AID 743214;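 active = mean triplicate inhibition above the solvent-only control wells' mean plus 3 SD, cut at about 12% in these data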;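 also: 0% = DMSO wells and 100% = marimastat wells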
ADAM10 counter: ADAM10 inhibition, counter-screen for ADAM17 exosite hits; shares compounds with ADAM17 inh; inhibition, % at 6.95 µM; recombinant ADAM10, EDANS/DABCYL FRET peptide cleavage, 3 h; 2,900 tested, 47% active;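 active = mean inhibition over the triplicate runs exceeds the activity threshold set in the earlier primary screen, cut at about 20% in these data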;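 also: 0% = DMSO wells and 100% = marimastat wells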
ADAM17 confirm: human ADAM17 inhibition, confirmation; shares compounds with ADAM17 inh; 2,900 tested, 65% active; AID 743257; recombinant ADAM17, EDANS/DABCYL QFRET peptide cleavage; inhibition, % at 6.95 µM;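 active = mean inhibition across replicates above the hit cutoff set in the primary screen, cut at about 8.5% in these data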;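 also: 0% = DMSO wells and 100% = marimastat wells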
An asterisk follows results filed as active; i = inactive; . = no result shown. In the library only some 4.7% were active in any assay of this set; here they are far more common.

SMILES | ADAM10 inh | GRIN3A LBD mod | MPTP block | SKN-1 inh | MT1-MMP act inh | ADAM17 inh | MT1-MMP conf | others
N/C(=N\OC(=O)c1cccc2ccccc12)c1ccncc1 | -17 | 0 | 0 | 15 | 2 | -5 | .
CN1C(C(=O)Nc2ccc(OC(F)(F)F)cc2)=CC(c2cccs2)=NS1(=O)=O | 26* | 6 | 74* | 25 | -3 | 13* | . | Rh123 counter=84*;ADAM10 confirm=10;ADAM17 ctr=4;ADAM10 counter=22*;ADAM17 confirm=16*
CCOc1ccc(-n2ccc(=O)c(C(=O)Nc3ccc(S(=O)(=O)Nc4ncccn4)cc3)n2)cc1 | -19 | 1 | 0 | -3 | -1 | -3 | .
O=C(/C=C(\c1ccc(Cl)cc1)n1cncn1)c1ccc(Cl)cc1 | . | -2 | 2 | -5 | 31* | . | 28
COc1ccc(-n2ncc3c(NC(C)C)ncnc32)cc1 | -1 | 1 | 0 | 7 | -2 | -4 | .
CN(CCCC(=O)O)c1ccc(N=Nc2ccc([N+](=O)[O-])cc2)cc1 | 1 | 5 | 36 | 2 | 53* | 1 | 49
CCc1ccc(NC(=O)C2CCN(S(=O)(=O)c3ccc4c(c3)NC(=O)C(C)S4)CC2)cc1 (configuration not stated) | 26* | 0 | 98* | 16 | -3 | 14* | . | Rh123 counter=97*;ADAM10 confirm=1;ADAM17 ctr=0;ADAM10 counter=21*;ADAM17 confirm=11*
CC(C)CC(=O)c1c[nH]c(C(=O)O)c1 | -10 | 0 | -4 | -2 | -1 | -2 | .
N/C(=N\OC(=O)Nc1ccccc1)c1cccc(C(F)(F)F)c1 | 1 | 6 | -1 | 22 | 0 | -2 | .
COc1ccc(C)cc1N=Nc1ccc(O)c2ncccc12 | -3 | -4 | 3 | 4 | 31* | 2 | 34
CSc1nc2ccc(NS(=O)(=O)c3cccc(Cl)c3Cl)cc2s1 | 20 | 16* | 60* | 3 | -2 | 9.7* | . | Rh123 counter=64*;ADAM10 counter=14;ADAM17 confirm=10*
O=S(=O)(O)c1cc(O)c(N=Nc2ccc(O)cc2O)c2ccccc12 | -20 | 13* | 19 | 88 | 64* | -3 | 50*
COc1ccccc1NS(=O)(=O)c1ccc2nc(CCl)[nH]c2c1 | -2 | 1 | -1 | 11 | 0 | 0 | .
COCC1CCCCN1C(=O)CCCn1nnnc1CN1CCC(C)CC1 (configuration not stated) | 4 | 2 | -2 | 19 | 1 | -5 | .
CCCCC(=O)NCc1ccc2c(c1)cc(C)n2C | -21 | 0 | 4 | 50* | 47* | -9 | 10
COc1cc([N+](=O)[O-])ccc1NC(=O)Nc1cnccn1 | 5 | -6 | 1 | 8 | -14 | 4 | .
CCN(CC(=O)NCc1ccc(Cl)cc1)C(=O)CSCC(=O)Nc1ccc(OC)cc1 | -2 | 1 | 0 | -21 | 1 | -4 | .
CCOCCCNC(=O)C1CCC(CNS(=O)(=O)c2ccc(Cl)cc2)CC1 (configuration not stated) | 0 | -1 | 0 | 19 | 1 | 7 | .
Cc1ccc(S(=O)(=O)N(CC(=O)Nc2ccc(Cl)c([N+](=O)[O-])c2)C2CCCCC2)cc1 | 25* | 11* | 91* | 1 | -10 | 14* | . | Rh123 counter=81*;ADAM10 confirm=10;ADAM17 ctr=2;ADAM10 counter=25*;ADAM17 confirm=14*
O=S(=O)(c1ccc(F)cc1)c1nc(-c2ccco2)oc1Nc1ccc(F)cc1 | 10 | -2 | 5 | 3 | -4 | 1 | .
Cc1c(C(=O)O)c(O)cc2c1C(=O)c1c(O)c([C@@H]3O[C@H](CO)[C@@H](O)[C@H](O)[C@H]3O)c(O)c(O)c1C2=O | -1 | 1 | 13 | 70 | 50* | 1 | 41
CCOc1cc(/C=C2\C(=O)N(c3nc(-c4ccc(Br)cc4)cs3)N=C2c2ccccc2)ccc1O | . | 16* | 43 | 14 | 63* | . | 7
Cc1ccc(SCCC(=O)Nc2ccc(Br)c(C)c2)cc1 | 19 | -2 | 86* | 13 | -1 | 12* | . | Rh123 counter=92*;ADAM10 counter=31*;ADAM17 confirm=17*
Cc1cc(C)cc(NC2=CC(=O)CC(c3ccco3)C2)c1 (configuration not stated) | -6 | 0 | 1 | 4 | -3 | -2 | .
COc1ccc(OC)c(C2C(C(=O)c3ccc(C)o3)=C(O)C(=O)N2CCCN2CCOCC2)c1 (configuration not stated) | 4 | 0 | 0 | -16 | -3 | 1 | .
SMILES | ADAM10 inh | GRIN3A LBD mod | MPTP block | SKN-1 inh | MT1-MMP act inh | ADAM17 inh | MT1-MMP conf | others
Cc1ccc(NS(=O)(=O)c2ccc(C3CCCCC3)cc2)cc1 | 11 | 3 | 73* | -6 | 0 | 8.9* | . | Rh123 counter=78*;ADAM10 counter=38*;ADAM17 confirm=18*
COc1ccc(-c2cc(C(=O)NCCCN3CCCC3=O)c3ccccc3n2)cc1 | i | 1 | -2 | -1 | . | -357 | .
O=C(O)c1ccccc1C(=O)NCc1ccccc1 | -7 | -2 | 0 | 4 | 5 | -6 | .
COc1ccc(OC)c(/C=N\NC(=O)c2ccc(-c3ccccc3)cc2)c1 | -38 | -1 | 0 | -23 | 3 | -12 | .
Cc1oc2c(C)c3oc(=O)c(CC(=O)N[C@@H](CCCNC(N)=O)C(=O)O)c(C)c3cc2c1C | -128 | 1 | 0 | 22 | 8 | -54 | .
COc1cc(/C=C/c2cc(OC(C)=O)c3ccccc3n2)c(OC(C)=O)c([N+](=O)[O-])c1 | 1 | -2 | 11 | 4 | 37* | 0 | 24
CSC1=NSC2=NC(=O)/C(=C\c3cccs3)C(=N)N12 | -9 | -16 | 6 | 7 | 35* | -5 | 30
Cc1cccc(Nc2nc(N)c([N+](=O)[O-])c(N3CC(C)CC(C)C3)n2)c1 (configuration not stated) | 20* | 5 | 56* | 12 | 2 | 9.4* | . | Rh123 counter=-6;MPTP swell DR=>100;MPTP counter DR=63*;ADAM10 counter=31*;ADAM17 confirm=17*
